Laboratory results published in ChEMBL document CHEMBL3297689, “Phenylalanine-Based Inactivator of AKT Kinase: Design, Synthesis, and Biological Evaluation” (ACS Med Chem Lett, 2014).
Each block holds one compound with its values, some of them ahead of it.

How the values were obtained:
[1] = target: T1, RAC-alpha serine/threonine-protein kinase (Homo sapiens, UniProt P31749); assay: Inhibition of AKT1 (unknown origin) after 1 hr by Z'-LYTE kinase assay in presence of 75 uM ATP
[2] = target: T1, RAC-alpha serine/threonine-protein kinase; assay: Irreversible inhibition of AKT1 (unknown origin) Z'-LYTE kinase assay in presence of ATP; settings: TDE = time-dependent effect
Procedure, shortened: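 Recombinant AKT1 activity read by the FRET-based Z′-LYTE kit, which measures phosphorylation of a peptide substrate. […] IC50 values are averages of three independent experiments with 95% confidence intervals.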

[3] = Inhibition of PKAalpha (unknown origin) after 1 hr by Z'-LYTE kinase assay in presence of 4 uM ATP; design: species or system Homo sapiens
Procedure, shortened: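 Z′-LYTE FRET assay measuring phosphorylation of a peptide substrate by recombinant kinase, independent of mechanism. IC50 is the average of three independent experiments, with 95% confidence intervals.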

[4] = target: T1, RAC-alpha serine/threonine-protein kinase; assay: Inhibition of AKT1 (unknown origin) at 1 uM in presence of 100 uM ATP
[5] = target: 5'-AMP-activated protein kinase catalytic subunit alpha-1 (Homo sapiens) (UniProt Q13131); assay: Inhibition of AMPKalpha1 (unknown origin) at 1 uM in presence of 100 uM ATP
[6] = target: Calcium/calmodulin-dependent protein kinase type IV (Homo sapiens) (UniProt Q16566); assay: Inhibition of CAMK-4 (unknown origin) at 1 uM in presence of 100 uM ATP
[7] = target: Serine/threonine-protein kinase Chk2 (Homo sapiens) (UniProt O96017); assay: Inhibition of CHK2 (unknown origin) at 1 uM in presence of 100 uM ATP
[8] = target: Maternal embryonic leucine zipper kinase (Homo sapiens) (UniProt Q14680); assay: Inhibition of MELK (unknown origin) at 1 uM in presence of 100 uM ATP
[9] = Growth inhibition of human HCT116 cells after 72 hrs by coulter counter method; assay type: functional, cell-based; settings: HCT-116, 72 h
NCI-H460 = assay: Growth inhibition of human NCI-H460 cells after 72 hrs by coulter counter method; assay type: functional, cell-based; settings: NCI-H460, 72 h
[10] = Selectivity index, ratio of IC50 for human HCT116 cells to IC50 for recombinant AKT (unknown origin); design: species or system HCT-116
[11] = Selectivity index, ratio of IC50 for human NCI-H460 cells to IC50 for recombinant AKT (unknown origin)
[12] = target: Tyrosine-protein kinase ABL1 (Homo sapiens) (UniProt P00519); assay: Inhibition of ABL1 (unknown origin) at 1 uM in presence of 100 uM ATP
[13] = target: AMP-activated protein kinase, AMPK (Homo sapiens) (UniProt P54646+O43741+P54619+Q9UGJ0+Q9Y478+Q13131+Q9UGI9); assay: Inhibition of AMPKalpha1/beta1/gamma1 (unknown origin) at 1 uM in presence of 100 uM ATP; assay type: protein-complex assay
[14] = target: Aurora kinase A (Homo sapiens) (UniProt O14965); assay: Inhibition of AURKA (unknown origin) at 1 uM in presence of 100 uM ATP
[15] = target: Calcium/calmodulin-dependent protein kinase type 1D (Homo sapiens) (UniProt Q8IU85); assay: Inhibition of CAMK1D (unknown origin) at 1 uM in presence of 100 uM ATP
[16] = target: Cyclin-dependent kinase 1/cyclin B1 (Homo sapiens) (UniProt P06493+P14635); assay: Inhibition of CDK1/cyclinB (unknown origin) at 1 uM in presence of 100 uM ATP; assay type: protein-complex assay
[17] = target: CDK2/Cyclin A2 (Homo sapiens) (UniProt P24941+P20248); assay: Inhibition of CDK2/cyclinA (unknown origin) at 1 uM in presence of 100 uM ATP; assay type: protein-complex assay
[18] = target: Serine/threonine-protein kinase Chk1 (Homo sapiens) (UniProt O14757); assay: Inhibition of CHK1 (unknown origin) at 1 uM in presence of 100 uM ATP
[19] = target: Tyrosine-protein kinase CSK (Homo sapiens) (UniProt P41240); assay: Inhibition of CSK (unknown origin) at 1 uM in presence of 100 uM ATP
[20] = target: Epidermal growth factor receptor (Homo sapiens) (UniProt P00533); assay: Inhibition of EGFR (unknown origin) at 1 uM in presence of 100 uM ATP
[21] = target: Receptor tyrosine-protein kinase erbB-4 (Homo sapiens) (UniProt Q15303); assay: Inhibition of ERBB4 (unknown origin) at 1 uM in presence of 100 uM ATP
[22] = target: Vascular endothelial growth factor receptor 1 (Homo sapiens) (UniProt P17948); assay: Inhibition of FLT1 (unknown origin) at 1 uM in presence of 100 uM ATP
[23] = target: Vascular endothelial growth factor receptor 2 (Homo sapiens) (UniProt P35968); assay: Inhibition of VEGFR2 (unknown origin) at 1 uM in presence of 100 uM ATP
[24] = target: Tyrosine-protein kinase Lyn (Homo sapiens) (UniProt P07948); assay: Inhibition of LYN A (unknown origin) at 1 uM in presence of 100 uM ATP
[25] = target: Dual specificity mitogen-activated protein kinase kinase 1 (Homo sapiens) (UniProt Q02750); assay: Inhibition of MEK1 (unknown origin) at 1 uM in presence of 100 uM ATP
[26] = target: Mitogen-activated protein kinase kinase kinase kinase 5 (Homo sapiens) (UniProt Q9Y4K4); assay: Inhibition of MAP4K5 (unknown origin) at 1 uM in presence of 100 uM ATP
[27] = target: Mitogen-activated protein kinase 1 (Homo sapiens) (UniProt P28482); assay: Inhibition of MAPK1 (unknown origin) at 1 uM in presence of 100 uM ATP
[28] = target: Mitogen-activated protein kinase 14 (Homo sapiens) (UniProt Q16539); assay: Inhibition of MAPK14 (unknown origin) at 1 uM in presence of 100 uM ATP
[29] = target: Mitogen-activated protein kinase 3 (Homo sapiens) (UniProt P27361); assay: Inhibition of MAPK3 (unknown origin) at 1 uM in presence of 100 uM ATP
[30] = target: MAP kinase-activated protein kinase 2 (Homo sapiens) (UniProt P49137); assay: Inhibition of MAPKAPK2 (unknown origin) at 1 uM in presence of 100 uM ATP
[31] = target: Serine/threonine-protein kinase MARK1 (Homo sapiens) (UniProt Q9P0L2); assay: Inhibition of MARK1 (unknown origin) at 1 uM in presence of 100 uM ATP
[32] = target: Hepatocyte growth factor receptor (Homo sapiens) (UniProt P08581); assay: Inhibition of MET (unknown origin) at 1 uM in presence of 100 uM ATP
[33] = target: MAP kinase-interacting serine/threonine-protein kinase 1 (Homo sapiens) (UniProt Q9BUB5); assay: Inhibition of MKNK1 (unknown origin) at 1 uM in presence of 100 uM ATP
[34] = target: PAS domain-containing serine/threonine-protein kinase (Homo sapiens) (UniProt Q96RG2); assay: Inhibition of PASK (unknown origin) at 1 uM in presence of 100 uM ATP
[35] = target: Platelet-derived growth factor receptor alpha (Homo sapiens) (UniProt P16234); assay: Inhibition of PDGFRA (unknown origin) at 1 uM in presence of 100 uM ATP
[36] = target: 3-phosphoinositide-dependent protein kinase 1 (Homo sapiens) (UniProt O15530); assay: Inhibition of PDK1 (unknown origin) at 1 uM in presence of 100 uM ATP
[37] = target: Serine/threonine-protein kinase PLK1 (Homo sapiens) (UniProt P53350); assay: Inhibition of PLK1 (unknown origin) at 1 uM in presence of 100 uM ATP
Homo sapiens [38] = species: Homo sapiens; assay: Inhibition of PKAalpha (unknown origin) at 1 uM in presence of 100 uM ATP
[39] = target: Protein kinase C alpha type (Homo sapiens) (UniProt P17252); assay: Inhibition of PKCalpha (unknown origin) at 1 uM in presence of 100 uM ATP
[40] = target: Protein kinase C theta type (Homo sapiens) (UniProt Q04759); assay: Inhibition of PKCtheta (unknown origin) at 1 uM in presence of 100 uM ATP
[41] = target: cGMP-dependent protein kinase 1 (Homo sapiens) (UniProt Q13976); assay: Inhibition of PRKG1 (unknown origin) at 1 uM in presence of 100 uM ATP
[42] = target: cAMP-dependent protein kinase catalytic subunit PRKX (Homo sapiens) (UniProt P51817); assay: Inhibition of PRKX (unknown origin) at 1 uM in presence of 100 uM ATP
[43] = target: Focal adhesion kinase 1 (Homo sapiens) (UniProt Q05397); assay: Inhibition of PTK2 (unknown origin) at 1 uM in presence of 100 uM ATP
[44] = target: Ribosomal protein S6 kinase alpha-1 (Homo sapiens) (UniProt Q15418); assay: Inhibition of RSK1 (unknown origin) at 1 uM in presence of 100 uM ATP
[45] = target: Ribosomal protein S6 kinase alpha-5 (Homo sapiens) (UniProt O75582); assay: Inhibition of MSK1 (unknown origin) at 1 uM in presence of 100 uM ATP
[46] = target: Ribosomal protein S6 kinase beta-1 (Homo sapiens) (UniProt P23443); assay: Inhibition of p70S6K (unknown origin) at 1 uM in presence of 100 uM ATP
[47] = target: Serine/threonine-protein kinase Sgk1 (Homo sapiens) (UniProt O00141); assay: Inhibition of SGK1 (unknown origin) at 1 uM in presence of 100 uM ATP
[48] = target: Proto-oncogene tyrosine-protein kinase Src (Homo sapiens) (UniProt P12931); assay: Inhibition of SRC (unknown origin) at 1 uM in presence of 100 uM ATP
[49] = target: Testis-specific serine/threonine-protein kinase 1 (Homo sapiens) (UniProt Q9BXA7); assay: Inhibition of TSSK1 (unknown origin) at 1 uM in presence of 100 uM ATP
[50] = target: Tyrosine-protein kinase SYK (Homo sapiens) (UniProt P43405); assay: Inhibition of SYK (unknown origin) at 1 uM in presence of 100 uM ATP
Homo sapiens [51] = species: Homo sapiens; assay: Selectivity for AKT1 (unknown origin) over PKAalpha (unknown origin)
Procedure, shortened: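 Selectivity is the PKAα IC50 divided by the AKT1 IC50. Both IC50s were measured in the FRET-based Z′-LYTE peptide-phosphorylation assay.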

T1 sequence (P31749 whole entry): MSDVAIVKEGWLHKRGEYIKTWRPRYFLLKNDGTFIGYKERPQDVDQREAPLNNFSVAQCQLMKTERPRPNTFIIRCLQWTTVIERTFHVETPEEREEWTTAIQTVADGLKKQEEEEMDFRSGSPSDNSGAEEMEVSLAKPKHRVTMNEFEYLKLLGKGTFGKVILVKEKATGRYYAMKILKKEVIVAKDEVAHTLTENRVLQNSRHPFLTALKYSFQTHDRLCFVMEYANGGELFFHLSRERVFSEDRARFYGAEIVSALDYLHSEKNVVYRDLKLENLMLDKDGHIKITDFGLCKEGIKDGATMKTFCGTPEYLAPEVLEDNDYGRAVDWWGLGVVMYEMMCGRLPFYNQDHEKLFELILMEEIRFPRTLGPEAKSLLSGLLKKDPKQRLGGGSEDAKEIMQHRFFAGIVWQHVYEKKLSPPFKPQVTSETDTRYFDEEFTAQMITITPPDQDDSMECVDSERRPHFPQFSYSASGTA
Sequence of Serine/threonine-protein kinase Sgk1 (Homo sapiens) (O00141 whole entry): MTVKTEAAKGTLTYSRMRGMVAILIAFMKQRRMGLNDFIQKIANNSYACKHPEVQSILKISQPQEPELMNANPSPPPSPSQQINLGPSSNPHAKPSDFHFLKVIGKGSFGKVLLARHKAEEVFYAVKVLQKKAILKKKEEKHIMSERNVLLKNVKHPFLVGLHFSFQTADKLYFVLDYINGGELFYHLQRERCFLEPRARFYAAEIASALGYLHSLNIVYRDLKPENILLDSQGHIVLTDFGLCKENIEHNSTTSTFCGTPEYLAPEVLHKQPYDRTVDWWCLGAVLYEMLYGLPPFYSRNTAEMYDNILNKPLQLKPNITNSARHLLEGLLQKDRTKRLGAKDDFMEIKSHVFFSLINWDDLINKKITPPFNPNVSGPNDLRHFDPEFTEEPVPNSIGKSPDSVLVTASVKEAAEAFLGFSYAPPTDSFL
Sequence of cGMP-dependent protein kinase 1 (Homo sapiens) (Q13976 whole entry): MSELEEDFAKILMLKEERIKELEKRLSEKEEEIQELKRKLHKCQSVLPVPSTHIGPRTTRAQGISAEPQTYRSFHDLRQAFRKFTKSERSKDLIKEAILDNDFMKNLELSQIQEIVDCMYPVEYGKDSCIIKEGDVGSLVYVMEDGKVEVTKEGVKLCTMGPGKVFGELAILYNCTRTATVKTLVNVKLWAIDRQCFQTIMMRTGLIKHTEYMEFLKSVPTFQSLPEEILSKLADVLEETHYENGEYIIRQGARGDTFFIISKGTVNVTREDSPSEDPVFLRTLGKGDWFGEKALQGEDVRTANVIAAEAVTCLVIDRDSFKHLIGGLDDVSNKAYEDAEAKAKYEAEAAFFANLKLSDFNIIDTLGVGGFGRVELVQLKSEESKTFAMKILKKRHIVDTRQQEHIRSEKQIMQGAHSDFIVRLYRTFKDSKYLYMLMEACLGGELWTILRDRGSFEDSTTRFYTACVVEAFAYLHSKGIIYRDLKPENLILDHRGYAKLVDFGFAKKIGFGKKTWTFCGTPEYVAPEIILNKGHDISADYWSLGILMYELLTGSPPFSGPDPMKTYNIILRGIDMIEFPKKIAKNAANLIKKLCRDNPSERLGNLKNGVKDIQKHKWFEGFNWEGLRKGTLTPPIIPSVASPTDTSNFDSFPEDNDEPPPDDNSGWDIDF
Sequence of 5'-AMP-activated protein kinase catalytic subunit alpha-1 (Homo sapiens) (Q13131 whole entry, looked up): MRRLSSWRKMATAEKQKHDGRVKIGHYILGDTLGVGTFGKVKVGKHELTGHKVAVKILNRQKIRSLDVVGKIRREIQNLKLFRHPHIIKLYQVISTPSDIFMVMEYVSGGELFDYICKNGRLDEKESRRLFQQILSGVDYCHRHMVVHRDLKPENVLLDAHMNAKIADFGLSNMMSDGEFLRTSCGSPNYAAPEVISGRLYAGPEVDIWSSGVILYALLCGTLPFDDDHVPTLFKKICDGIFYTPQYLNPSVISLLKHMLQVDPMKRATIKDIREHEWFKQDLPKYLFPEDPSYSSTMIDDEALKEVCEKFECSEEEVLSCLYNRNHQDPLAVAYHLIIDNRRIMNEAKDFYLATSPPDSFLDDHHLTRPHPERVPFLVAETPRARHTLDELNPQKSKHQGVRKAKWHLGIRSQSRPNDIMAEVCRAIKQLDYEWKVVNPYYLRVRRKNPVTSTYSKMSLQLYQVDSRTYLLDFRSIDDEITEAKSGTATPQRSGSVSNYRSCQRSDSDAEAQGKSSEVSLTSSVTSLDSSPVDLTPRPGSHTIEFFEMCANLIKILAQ
Sequence of Mitogen-activated protein kinase 1 (Homo sapiens) (P28482 whole entry): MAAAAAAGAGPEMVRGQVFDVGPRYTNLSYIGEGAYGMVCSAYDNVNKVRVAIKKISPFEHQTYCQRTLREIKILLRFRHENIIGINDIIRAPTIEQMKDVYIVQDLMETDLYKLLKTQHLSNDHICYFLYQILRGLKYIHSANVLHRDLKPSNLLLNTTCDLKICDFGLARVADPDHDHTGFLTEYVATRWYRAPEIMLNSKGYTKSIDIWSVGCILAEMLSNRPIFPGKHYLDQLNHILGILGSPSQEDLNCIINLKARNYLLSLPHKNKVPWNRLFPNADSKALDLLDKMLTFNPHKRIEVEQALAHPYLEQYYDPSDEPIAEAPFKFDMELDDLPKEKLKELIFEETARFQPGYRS
Sequence of Hepatocyte growth factor receptor (Homo sapiens) (P08581 whole entry): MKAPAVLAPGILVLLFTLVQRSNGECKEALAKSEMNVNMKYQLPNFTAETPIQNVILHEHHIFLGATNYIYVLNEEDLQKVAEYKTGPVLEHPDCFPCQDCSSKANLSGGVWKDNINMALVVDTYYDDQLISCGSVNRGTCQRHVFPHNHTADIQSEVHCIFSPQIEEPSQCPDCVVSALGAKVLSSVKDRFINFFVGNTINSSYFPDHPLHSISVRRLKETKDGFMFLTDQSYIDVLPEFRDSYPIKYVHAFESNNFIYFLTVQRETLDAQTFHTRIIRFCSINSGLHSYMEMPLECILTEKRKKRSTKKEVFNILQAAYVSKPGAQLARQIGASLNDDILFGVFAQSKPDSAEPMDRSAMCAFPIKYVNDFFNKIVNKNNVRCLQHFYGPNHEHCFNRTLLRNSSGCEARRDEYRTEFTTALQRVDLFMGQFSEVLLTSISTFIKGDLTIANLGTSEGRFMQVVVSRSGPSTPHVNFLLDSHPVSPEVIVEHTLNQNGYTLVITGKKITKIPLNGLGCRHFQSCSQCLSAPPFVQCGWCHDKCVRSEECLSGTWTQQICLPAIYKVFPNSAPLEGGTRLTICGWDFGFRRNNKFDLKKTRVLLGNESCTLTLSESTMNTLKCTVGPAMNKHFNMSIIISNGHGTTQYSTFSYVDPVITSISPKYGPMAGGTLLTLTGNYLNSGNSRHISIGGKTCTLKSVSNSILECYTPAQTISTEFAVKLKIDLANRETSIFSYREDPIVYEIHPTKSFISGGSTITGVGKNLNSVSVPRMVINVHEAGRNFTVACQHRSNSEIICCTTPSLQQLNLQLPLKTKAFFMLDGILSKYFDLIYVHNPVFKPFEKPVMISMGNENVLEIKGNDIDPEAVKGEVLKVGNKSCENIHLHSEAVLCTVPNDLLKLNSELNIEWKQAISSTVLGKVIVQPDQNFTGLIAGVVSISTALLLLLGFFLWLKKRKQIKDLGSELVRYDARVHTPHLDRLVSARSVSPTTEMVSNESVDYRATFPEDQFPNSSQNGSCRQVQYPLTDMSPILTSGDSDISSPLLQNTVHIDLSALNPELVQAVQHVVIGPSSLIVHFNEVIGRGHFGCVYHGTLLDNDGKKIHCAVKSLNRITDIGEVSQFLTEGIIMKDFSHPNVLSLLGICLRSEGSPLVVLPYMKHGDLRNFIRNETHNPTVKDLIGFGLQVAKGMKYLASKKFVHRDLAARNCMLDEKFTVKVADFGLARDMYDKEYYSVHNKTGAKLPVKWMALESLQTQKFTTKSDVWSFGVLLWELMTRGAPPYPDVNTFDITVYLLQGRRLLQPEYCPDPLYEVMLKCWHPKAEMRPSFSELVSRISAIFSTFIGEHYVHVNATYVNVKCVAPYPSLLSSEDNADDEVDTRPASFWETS
Sequence of Ribosomal protein S6 kinase alpha-5 (Homo sapiens) (O75582 whole entry, looked up): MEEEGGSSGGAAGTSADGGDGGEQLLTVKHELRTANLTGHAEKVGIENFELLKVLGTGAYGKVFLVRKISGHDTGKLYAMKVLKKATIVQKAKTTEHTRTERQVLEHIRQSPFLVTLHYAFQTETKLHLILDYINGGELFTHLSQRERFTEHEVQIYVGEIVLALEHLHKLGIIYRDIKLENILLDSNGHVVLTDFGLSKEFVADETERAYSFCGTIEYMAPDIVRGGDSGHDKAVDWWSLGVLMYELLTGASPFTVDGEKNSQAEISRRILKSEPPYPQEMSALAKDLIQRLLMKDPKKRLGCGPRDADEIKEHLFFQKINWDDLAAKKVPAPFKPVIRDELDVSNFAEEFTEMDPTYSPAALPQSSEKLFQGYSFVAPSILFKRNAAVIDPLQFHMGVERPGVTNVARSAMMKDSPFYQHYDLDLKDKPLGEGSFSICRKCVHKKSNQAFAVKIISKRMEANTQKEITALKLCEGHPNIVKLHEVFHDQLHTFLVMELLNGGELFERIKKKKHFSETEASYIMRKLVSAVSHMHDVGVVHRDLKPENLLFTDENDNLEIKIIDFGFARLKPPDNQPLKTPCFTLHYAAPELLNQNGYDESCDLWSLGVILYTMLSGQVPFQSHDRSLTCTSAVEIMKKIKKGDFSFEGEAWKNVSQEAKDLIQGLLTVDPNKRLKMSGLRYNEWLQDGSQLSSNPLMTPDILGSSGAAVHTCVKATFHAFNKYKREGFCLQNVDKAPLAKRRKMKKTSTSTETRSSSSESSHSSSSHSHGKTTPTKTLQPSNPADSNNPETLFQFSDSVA
Sequence of cAMP-dependent protein kinase catalytic subunit PRKX (Homo sapiens) (P51817 whole entry): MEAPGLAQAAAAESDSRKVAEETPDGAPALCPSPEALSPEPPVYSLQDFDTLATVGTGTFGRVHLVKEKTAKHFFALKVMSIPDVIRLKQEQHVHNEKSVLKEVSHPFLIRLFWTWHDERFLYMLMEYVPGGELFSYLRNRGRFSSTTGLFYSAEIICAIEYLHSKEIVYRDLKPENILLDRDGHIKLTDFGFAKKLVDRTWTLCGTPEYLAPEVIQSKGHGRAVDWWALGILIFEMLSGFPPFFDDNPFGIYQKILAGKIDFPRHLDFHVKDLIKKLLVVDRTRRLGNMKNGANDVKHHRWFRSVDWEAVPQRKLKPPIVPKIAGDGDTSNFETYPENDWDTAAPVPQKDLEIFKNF

- IC50 [1]: 4.48 µM
Structure (SMILES): CC(C)(C)OC(=O)N[C@@H](Cc1ccccc1)C(=O)NCCN1C(=O)C=CC1=O

- IC50 [1]: 16.1 µM
Structure (SMILES): CC(C)(C)OC(=O)NN(Cc1ccccc1)C(=O)CI

- IC50 [1]: > 100 µM
Structure (SMILES): CC(C)(C)OC(=O)N[C@@H](Cc1ccccc1)C(=O)NCCBr

- IC50 [1]: 0.58 µM
- inhibition [2]: tde
- IC50 [3]: 52.6 µM
- inhibition [4]: 50%
- inhibition [5]: 46%
- inhibition [6]: 50%
- inhibition [7]: 46%
- inhibition [8]: 62%
- inhibition [12]: 13%
- inhibition [13]: 46%
- inhibition [14]: 35%
- inhibition [15]: 36%
- inhibition [16]: 9%
- inhibition [17]: 3%
- inhibition [18]: 5%
- inhibition [19]: 8%
- inhibition [20]: -2%
- inhibition [21]: 9%
- inhibition [22]: 2%
- inhibition [23]: -6%
- inhibition [24]: 5%
- inhibition [25]: 5%
- inhibition [26]: 22%
- inhibition [27]: 15%
- inhibition [28]: 17%
- inhibition [29]: 8%
- inhibition [30]: -7%
- inhibition [31]: 4%
- inhibition [32]: 11%
- inhibition [33]: 2%
- inhibition [34]: 19%
- inhibition [35]: 0%
- inhibition [36]: 15%
- inhibition [37]: 10%
- inhibition (Homo sapiens [38]): -10%
- inhibition [39]: 18%
- inhibition [40]: 3%
- inhibition [41]: -4%
- inhibition [42]: -1%
- inhibition [43]: -4%
- inhibition [44]: 5%
- inhibition [45]: 10%
- inhibition [46]: 14%
- inhibition [47]: 34%
- inhibition [48]: -4%
- inhibition [49]: -1%
- inhibition [50]: -1%
- Selectivity ratio (Homo sapiens [51]): 90
Structure (SMILES): C=CC(=O)[C@H](Cc1ccccc1)NC(=O)OC(C)(C)C
- IC50 [9]: 21.5 µM
- IC50 (NCI-H460): 22.9 µM
- Ratio IC50 [10]: 37
- Ratio IC50 [11]: 39

- IC50 [1]: > 100 µM
Structure (SMILES): C=CC(=O)N(Cc1ccccc1)NC(=O)OC(C)(C)C

- IC50 [1]: > 100 µM
Structure (SMILES): CCC(=O)[C@H](Cc1ccccc1)NC(=O)OC(C)(C)C
- IC50 [9]: > 100 µM
- IC50 (NCI-H460): > 100 µM

- IC50 [1]: > 100 µM
Structure (SMILES): CC(C)(C)OC(=O)N[C@@H](Cc1ccccc1)C(=O)NCCCl

- IC50 [1]: > 100 µM
Structure (SMILES): CC(C)(C)OC(=O)NN(Cc1ccccc1)C(=O)CCl
